The test system of data set [1] is Bacillus subtilis. Description: Inhibition of Bacillus subtilis RNA polymerase using [alpha-32P]-UTP at 1 mM pretreated for 5 mins measured after 15 mins by electrophoresis analysis. A digest of the protocol:
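Reconstituted B. subtilis RNAP σA holoenzyme (6 nM) with supercoiled pLK7 template carrying the rrnB P1 promoter (4 ng/μL). Nucleotides: ATP/CTP/GTP 200 μM, UTP 10 μM plus 2 μM [α-³²P]-UTP. Compound at 1 mM; 5 min preincubation at 30 °C, started with RNAP, stopped after 15 min with formamide/EDTA.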

The nature of data set [2]: Cytotoxicity against human Erythroid progenitor cells assessed as cell viability after 48 hrs by CellTiter-blue assay. It counts as cell-based. The procedure, abridged:
(§1)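 Normal human erythroid progenitor cells, expanded from umbilical cord blood, plated at 25000 cells/well immediately before compound addition (added as a 5× predilution in culture medium). Viability by CellTiter-Blue fluorescence 48 h after addition, normalized to untreated cells set as 100%.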

Data set [3] concerns Staphylococcus epidermidis. Put plainly: Antibacterial activity against methicillin-resistant Staphylococcus epidermidis 8700/B after 24 to 48 hrs by microdilution method. It counts as functional. A digest of the protocol: (§2)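 Broth microdilution MIC on clinical isolates from Teaching Hospital Olomouc, stored at −80 °C. Compounds were serially diluted in brain heart infusion broth over 200–1.56 μg/mL (sometimes extended to 0.78 μg/mL), with an inoculum of 10⁵⁻⁶ CFU/ml per well. Plates were incubated at 37 °C and read at 24/48 h. MIC was taken as the lowest concentration inhibiting growth.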
For orientation: Dilution methods test growth across graded concentrations, often in twofold steps.

Data set [4] relates to Enterococcus faecium. Put plainly: Antibacterial activity against vancomycin-resistant Enterococcus faecium VanA419/ana after 24 to 48 hrs by microdilution method. It counts as functional. A digest of the protocol: as §2
The subject of data set [5] is Escherichia coli. Put plainly: Antibacterial activity against permeabilized Escherichia coli DH5[alpha] assessed as cell killing at 10 uM. It counts as functional. A digest of the protocol: (§3)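 Competent (permeabilized) E. coli DH5α cells were mixed with 5 ng pUC18 (ampR) and serially diluted compound or buffer only. Steps: 30 min on ice, heat shock at 42 °C for 90 s, 5 min on ice, then LB without antibiotic for 1 h at 37 °C with shaking. Plated on LB agarose with ampicillin 100 μg/mL overnight at 37 °C. Colonies counted against the no-compound control.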

A short description of data set [6]: Cytotoxicity against human Erythroid progenitor cells assessed as maximum safe concentration after 48 hrs by CellTiter-blue assay. It counts as cell-based. Conditions: read-out: Activity. A digest of the protocol:
as §1
For orientation: Resazurin is reduced to fluorescent resorufin, in cell work by metabolically active cells.

In the next data set the test system is Pseudomonas aeruginosa. Description: Antibacterial activity against Pseudomonas aeruginosa after 24 to 48 hrs by microdilution method. It counts as functional. A digest of the protocol: (§4)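 Incubation 24/48 h at 37 °C. MIC read as the lowest concentration inhibiting growth. MBC determined by transferring 10 μL from wells onto blood agar, taken as the lowest concentration with no visible growth.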

In the next data set the test system is Streptococcus agalactiae. Put plainly: Antibacterial activity against Streptococcus agalactiae after 24 to 48 hrs by microdilution method. It counts as functional. A digest of the protocol: as §4
Data set [7] deals with Escherichia coli. Description: Antibacterial activity against permeabilized Escherichia coli DH5[alpha] assessed as log reduction of colony forming unit at 10 uM. It counts as functional, organism-based. A digest of the protocol:
as §3

The test system of data set [8] is Escherichia coli. Description: Antibacterial activity against Escherichia coli after 24 to 48 hrs by microdilution method. It counts as functional. A digest of the protocol:
as §4

In data set [9] the test system is Enterococcus faecalis. Description: Antibacterial activity against Enterococcus faecalis CCM 4224 after 24 to 48 hrs by microdilution method. It counts as functional. The procedure, abridged: as §4
Data set [10] relates to Bacillus subtilis. Put plainly: Antibacterial activity against Bacillus subtilis after 24 to 48 hrs by microdilution method. It counts as functional. A digest of the protocol: as §4
The nature of data set [11]: Induction of apoptosis in human Erythroid progenitor cells assessed as caspase 3/7 activation after 4 hrs by Caspase-Glo 3/7 assay. The procedure, abridged: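 Cord-blood-derived human erythroid progenitor cells plated at 25000 cells/well and exposed to compound prediluted in medium. Caspase 3/7 activation read by Caspase-Glo 3/7 luminescence 4 h after addition, normalized to untreated control cells set as 100%.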

The subject of data set [12] is Escherichia coli. Put plainly: Antibacterial activity against permeabilized Escherichia coli DH5[alpha] assessed as cell killing at 25 uM. It counts as functional. The procedure, abridged:
as §3

For data set [13], the system named is Bacillus subtilis. The following applies: at 0.2 mM.
The test system of data set [14] is Escherichia coli. Put plainly: Antibacterial activity against permeabilized Escherichia coli DH5[alpha] assessed as log reduction of colony forming unit at 1 mM. It counts as functional, organism-based. A digest of the protocol: as §3
Data set [15] relates to Staphylococcus aureus. Description: Antibacterial activity against methicillin-resistant Staphylococcus aureus 4591 after 24 to 48 hrs by microdilution method. It counts as functional. The procedure, abridged: as §2
Data set [16] concerns Staphylococcus aureus. Put plainly: Antibacterial activity against Staphylococcus aureus CCM 4223 after 24 to 48 hrs by microdilution method. It counts as functional. A digest of the protocol:
as §4

In data set [17] the test system is Staphylococcus haemolyticus. Put plainly: Antibacterial activity against fluoroquinolone-resistant Staphylococcus haemolyticus 16568 after 24 to 48 hrs by microdilution method. It counts as functional. The procedure, abridged: as §2
The target of data set [18] is T1, Phospho-N-acetylmuramoyl-pentapeptide-transferase (Mycobacterium tuberculosis, UniProt P9WMW7).
T1 sequence (P9WMW7 whole entry): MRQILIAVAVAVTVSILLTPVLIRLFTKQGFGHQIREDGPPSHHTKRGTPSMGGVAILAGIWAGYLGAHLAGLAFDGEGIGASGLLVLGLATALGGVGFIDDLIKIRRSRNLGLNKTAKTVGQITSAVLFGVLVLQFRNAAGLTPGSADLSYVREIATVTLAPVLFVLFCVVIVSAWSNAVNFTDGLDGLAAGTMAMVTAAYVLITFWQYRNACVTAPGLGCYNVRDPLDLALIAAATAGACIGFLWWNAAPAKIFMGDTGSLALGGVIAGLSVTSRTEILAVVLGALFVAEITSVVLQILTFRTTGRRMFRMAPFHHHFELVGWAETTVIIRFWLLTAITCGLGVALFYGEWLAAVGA
Description: Inhibition of Mycobacterium tuberculosis MraY translocase.

Data set [19] has as its system Mycobacterium tuberculosis. Description: Antimycobacterial activity against drug-susceptible Mycobacterium tuberculosis. It counts as functional.
Data set [20] concerns Staphylococcus aureus. Description: Antibacterial activity against methicillin-sensitive Staphylococcus aureus ATCC 29213. It counts as functional. The procedure, abridged:
as §4

The test system of data set [21] is Enterococcus faecalis. Put plainly: Antibacterial activity against vancomycin-resistant Enterococcus faecalis SR7914. It counts as functional.
Data set [22] has as its system Enterococcus faecalis. Description: Antibacterial activity against Enterococcus faecalis ATCC 29212. It counts as functional.
Data set [23] concerns Staphylococcus aureus. Description: Antibacterial activity against Staphylococcus aureus infected in mouse. It counts as functional.
Data set [24] relates to Enterococcus faecium. Put plainly: Antibacterial activity against Enterococcus faecium ATCC 19434. It counts as functional. The procedure, abridged: as §4
The test system of data set [25] is Staphylococcus aureus. Description: Antibacterial activity against methicillin-resistant Staphylococcus aureus SR3637. It counts as functional.
Data set [26] has as its system Enterococcus faecium. Description: Antibacterial activity against vancomycin-resistant Enterococcus faecium SR7917. It counts as functional.

In brackets after ≈: the same amount, converted by molar mass. Activity calls are given as the source filed them.

The source of these data is ChEMBL document CHEMBL1921744, “Lipophosphonoxins: new modular molecular structures with significant antibacterial properties” (J Med Chem, 2011).

As usually defined, the IC50 is the midpoint of a concentration-inhibition curve. As usually defined, the MIC is the smallest concentration in the dilution series that meets the test's criterion for growth inhibition. For orientation: ED50 means the midpoint of the dose-response relation. The low end stands for greater potency, the high end for weaker potency.

For `CCCCCCCCCCCCCCCCOCCCOP(=O)(CCN1C[C@@H](O)[C@H](O)C1)OC[C@H]1O[C@@H](n2ccc(=O)[nH]c2=O)[C@H](O)[C@@H]1O` (stereo not given in full), the inhibition entry with Bacillus subtilis [1] is “inactive”. For the same compound, in [2], the IC50 amounted to 91 µg/mL (≈ 126 µM). Moreover, the MIC in [3] was 3.13 µg/mL (≈ 4.35 µM); against Enterococcus faecium [4] it was 6.25 µg/mL (≈ 8.68 µM); with Pseudomonas aeruginosa, greater than 200 µg/mL; in the data set on Streptococcus agalactiae it was 3.13 µg/mL (≈ 4.35 µM); against Escherichia coli [8] it was greater than 200 µg/mL; with Enterococcus faecalis [9], 12.5 µg/mL (≈ 17.4 µM). The compound further displayed an MIC in the data set with Bacillus subtilis [10] of 6.25 µg/mL (≈ 8.68 µM). The values for the Activity (in the data set on Escherichia coli [5]; in data set [11]) were 90% and “Non-toxic”, respectively. Besides, in data set [6], the MNTC at 48 h worked out at 62.5 µg/mL. Also, in the data set on Escherichia coli [7], the outcome was Active.
Turning to `CCCCCCCCCCCCCCCCCCCCOP(=O)(CCN1C[C@@H](O)[C@H](O)C1)OC[C@H]1O[C@@H](n2ccc(=O)[nH]c2=O)[C@H](O)[C@@H]1O` (stereo not given in full), in [2], the IC50 is 31 µg/mL (≈ 43.2 µM). The MNTC at 48 h in data set [6] was 15.6 µg/mL. For the same compound, the values for the Activity (in the data set on Escherichia coli [12]; in [11]) were 90% and “Non-toxic”, respectively. For the same compound, the MIC in the data set with Pseudomonas aeruginosa was greater than 200 µg/mL; against Streptococcus agalactiae it was 6.25 µg/mL (≈ 8.71 µM); in the data set on Escherichia coli [8], greater than 200 µg/mL; with Enterococcus faecalis [9] it was 100 µg/mL (≈ 139 µM). In addition, the outcome in the data set on Escherichia coli [7] was Active.
Take Cetyltrimethylammonium bromide: the inhibition result in the data set on Bacillus subtilis [13] is “Active”.
In the case of `O=c1ccn([C@@H]2O[C@H](COP(=O)(O)CCN3C[C@@H](O)[C@H](O)C3)[C@@H](O)[C@H]2O)c(=O)[nH]1`, the result in the data set on Escherichia coli [14] was inactive.
Take `CCCCCCCCCCCCCCCCOP(=O)(CCN1C[C@@H](O)[C@H](O)C1)OC[C@H]1O[C@@H](n2ccc(=O)[nH]c2=O)[C@H](O)[C@@H]1O` (mixture of isomers): the MIC is 12.5 µg/mL in the data set with Staphylococcus aureus [15]; 3.13 µg/mL in data set [3]; 3.13 µg/mL in the data set on Enterococcus faecium [4]; 6.25 µg/mL with Staphylococcus aureus [16]; 12.5 µg/mL in data set [17]; greater than 200 µg/mL against Pseudomonas aeruginosa. Further, the MIC with Streptococcus agalactiae was 1.56 µg/mL; against Escherichia coli [8] it was greater than 200 µg/mL; against Enterococcus faecalis [9], 6.25 µg/mL; against Bacillus subtilis [10], 3.13 µg/mL. Also, the IC50 in data set [2] stood at 56 µg/mL. Moreover, the Activity is 90% in the data set with Escherichia coli [5] and “Non-toxic” in [11]. In [6], the MNTC at 48 h turned out to be 31.2 µg/mL.
Consider `CC(C)CCCCCCCC(CC(=O)O[C@H]1CN(C)[C@@H]([C@H](O[C@@H]2O[C@H](CN)[C@@H](O)[C@H]2OS(=O)(=O)O)[C@H]2O[C@@H](n3ccc(=O)[nH]c3=O)[C@H](O)[C@@H]2O)C(=O)N(C)[C@@H]1C(=O)O)OC(=O)CC(C)CC(=O)O` (stereo not given in full) [LIPOSIDOMYCIN B], for which the IC50 in data set [18] was 49.1 nM.
With `CO[C@@H]1[C@@H](OC)[C@H](C)O[C@@H](OC(=O)C[C@@H](C)CC(=O)O[C@@H](CCCCCCCCCCCC(C)C)CC(=O)O[C@H]2CN(C)[C@@H]([C@H](O[C@@H]3O[C@H](CN)[C@@H](O)[C@H]3O)[C@H]3O[C@@H](n4ccc(=O)[nH]c4=O)[C@H](O)[C@@H]3O)C(=O)N(C)[C@@H]2C(=O)O)[C@@H]1OC` [CAPRAZAMYCIN B], the MIC in data set [19] amounted to 3.13 µg/mL (≈ 2.7 µM).
Take `CCCCCCCCCCCCCCOP(=O)(CCN1C[C@@H](O)[C@H](O)C1)OC[C@H]1O[C@@H](n2ccc(=O)[nH]c2=O)[C@H](O)[C@@H]1O` (stereo not given in full): the MIC against Staphylococcus aureus [15] is 25 µg/mL (≈ 39.4 µM); in data set [3] it was 12.5 µg/mL (≈ 19.7 µM); in the data set with Enterococcus faecium [4] it was 12.5 µg/mL (≈ 19.7 µM); against Staphylococcus aureus [16], 12.5 µg/mL (≈ 19.7 µM); in data set [17], 12.5 µg/mL (≈ 19.7 µM); in the data set on Pseudomonas aeruginosa, greater than 200 µg/mL. Moreover, the MIC in the data set on Streptococcus agalactiae is 6.25 µg/mL (≈ 9.86 µM); with Escherichia coli [8], greater than 200 µg/mL; in the data set on Enterococcus faecalis [9] it was 12.5 µg/mL (≈ 19.7 µM); in the data set with Bacillus subtilis [10], 6.25 µg/mL (≈ 9.86 µM). For the same compound, in data set [2], the IC50 amounted to 58 µg/mL (≈ 91.5 µM). Also, the MNTC at 48 h in data set [6] stood at 31.2 µg/mL. For the same compound, the Activity result in data set [11] is recorded as “Non-toxic”.
With `CC(C)C[C@H](NC(=O)[C@@H](NC(=O)N[C@H](C(=O)O)C(C)C)[C@@H]1CCNC(=N)N1)C(=O)NCCCN[C@H](C(=O)O)[C@H](O[C@@H]1O[C@H](CN)[C@@H](O)[C@H]1O)[C@H]1O[C@@H](n2ccc(=O)[nH]c2=O)[C@H](O)[C@@H]1O` [MURAMYCIN D2], the MIC in the data set with Staphylococcus aureus [20], against Enterococcus faecalis [21], in the data set on Enterococcus faecalis [22], against Enterococcus faecium [24], against Staphylococcus aureus [25] and against Enterococcus faecium [26] was greater than 64 µg/mL each time. This compound also showed an ED50 in the data set on Staphylococcus aureus [23] of 1.1 mg/kg.
